Assay results pooled from the literature.
Target: Dual specificity mitogen-activated protein kinase kinase 7 (MAP2K7, Homo sapiens, UniProt O14733)
One construct used (O14733 1-419): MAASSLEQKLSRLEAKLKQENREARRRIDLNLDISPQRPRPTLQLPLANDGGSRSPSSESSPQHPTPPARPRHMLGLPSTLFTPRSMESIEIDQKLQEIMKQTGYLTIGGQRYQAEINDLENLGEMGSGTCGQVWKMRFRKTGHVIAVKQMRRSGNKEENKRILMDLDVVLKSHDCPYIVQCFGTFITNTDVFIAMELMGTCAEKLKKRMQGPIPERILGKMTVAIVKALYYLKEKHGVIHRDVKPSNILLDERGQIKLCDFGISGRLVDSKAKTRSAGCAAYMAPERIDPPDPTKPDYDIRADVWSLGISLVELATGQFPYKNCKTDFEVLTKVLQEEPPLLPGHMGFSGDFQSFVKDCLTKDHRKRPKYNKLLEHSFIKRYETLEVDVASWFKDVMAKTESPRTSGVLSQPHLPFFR

SMILES	observed	mode	technique	tested at	endpoint	result
CNC(=O)c1cc(Oc2ccc(NC(=O)Nc3ccc(Cl)c(C(F)(F)F)c3)cc2)ccn1	enzyme activity	inhibitor	–	10 µM	inhibition	40%
F[C@@H]1CCN(c2nccc(-c3cnn4ncccc34)n2)C1	binding	–	–	1 µM	remaining binding	100%
Nc1ncnc2occ(-c3ccc(NC(=O)Nc4cc(C(F)(F)F)ccc4F)cc3)c12	cell-free assay	inhibitor	–	20 µM	remaining signal	2.9%
CC(C)(C)c1nc(-c2cccc(NS(=O)(=O)c3c(F)cccc3F)c2F)c(-c2ccnc(N)n2)s1	enzyme activity	inhibitor	radiometric	1 µM	remaining activity	78%
Cc1sc(C(=O)NC2COC2)cc1-n1cc(NC(=O)Nc2c(F)cccc2Cl)cn1	enzyme activity	inhibitor	–	10 µM	remaining activity	120%
N[C@@H]1CCN(c2nccc(-c3cnn4ncccc34)n2)C1	binding	–	–	1 µM	remaining binding	100%
Cc1ccc(C(=O)Nc2ccc(CN3CCN(C)CC3)c(C(F)(F)F)c2)cc1C#Cc1cnc2cccnn12	enzyme activity	inhibitor	–	23.5 nM	remaining activity	75%
Cc1cc(NC(=O)c2cccc(S(F)(F)(F)(F)F)c2)cc(-n2ccn3nc(-c4cccnc4)cc23)c1	cell-free assay	–	competition with immobilised ligand	1 µM	remaining binding	89.7%
CCN(CC)CCNC(=O)c1c(C)[nH]c(/C=C2\C(=O)Nc3ccc(F)cc32)c1C	enzyme activity	inhibitor	–	10 µM	inhibition	31%
CC(C)(C)c1nc2c(s1)c1nc(N)ncc1c1ccc(NS(=O)(=O)c3c(F)cccc3F)c(F)c12	enzyme activity	inhibitor	radiometric	1 µM	remaining activity	83%
O=C(Nc1cnn(-c2csc(C(=O)NC3COC3)c2)c1)Nc1c(F)cccc1Cl	enzyme activity	inhibitor	–	5 µM	remaining activity	135%
C[C@H](NC(=O)c1cnc2n1[C@](C)(Cc1ccc(C#N)cc1)C(=O)N2c1cc(Cl)c(F)c(Cl)c1)C(=O)NC1(c2ccccn2)CC1	cell-free assay	–	competition with immobilised ligand	1 µM	remaining binding	100%
